BB579 growth dn = reduces growth of yeast BB579 in restrictive medium; S. cerevisiae BB579 growth, OD615, 48 h; inhibition, % at 10 µM; 0.51% of 140,000 active;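 active = inhibition above a set limit, 3 SD over the mean compound inhibition, cut at about 44% in these data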
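test system = yeast BB579 (DeaD) | buffer or medium = restrictive CSMM-D medium | doses = single compound dose of 10 µM, 0.25% DMSO final | times = 4 h preincubation and 48 h exposure at 30 °C | technique = culture absorbance at 615 nm | benchmarks = amphotericin B 10 µg/mL, positive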
Yeast lifespan up = yeast lifespan extension. S. cerevisiae growth with nicotinamide, OD615; deaD strain in restrictive glucose medium. inhibition of the nicotinamide effect, % at 10 µM. 0.68% of 130,000 active;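 active = inhibition above a set limit, placed 3 SD over the median of all compounds, cut at about 26% in these data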;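 also: 0% = nicotinamide-treated wells and 100% = cells grown without nicotinamide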
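Assay system: engineered S. cerevisiae DeaD replicative-lifespan strain, galactose-grown log-phase cells; medium: restrictive CSMM-D dextrose medium; also added: nicotinamide, 1.5 mM, co-present with compound; schedule: 48 h compound exposure at 30 °C, humidified; detection: absorbance at 615 nm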
RAM inhibit = yeast RAM network inhibition. 1.8% of 190,000 active. AID 868. inhibition, % at 50 µM. S. cerevisiae dse1pr::URA3 reporter, 5-FOA growth OD615, 2 d; analog-sensitive cbk1-as2 kinase mutant strain;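 active = inhibition above a set limit, 3 SD over mean compound inhibition, cut at about 8.4% in these data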;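 also: 0% = DMSO-only wells with no growth and 100% = 10 µM 1-NA-PP1 full growth; inhibition rescues growth on 5-FOA so higher OD means more RAM inhibition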
Phagocytosis inh = blocks phagocytosis by macrophages; J774A.1 macrophage IgG-bead phagocytosis, imaging; inhibition, % at 5 µM; 0.07% of 110,000 active; AID 1029;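 active = inhibition above the mean of the plate negative controls plus 5 SD, cut at about 13% in these data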;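 also: phagocytic index as fraction of beads internalized from green versus red external bead signal; plate controls were DMSO negative control for no effect and cytochalasin-D positive control for full effect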
* marks the source's active call; other numbers are inactive results; · = no result shown; [ ] = another dose, or the depositor's remark. The list is not random: actives were taken first. Their share in the collection is about 2.7%.

SMILES	BB579 growth dn	Yeast lifespan up	RAM inhibit	Phagocytosis inh
Cc1ccc(C(=O)N(c2ccccc2)C2CC(C)N(C(=O)c3ccco3)c3ccccc32)cc1 (configuration not stated)	-11.8	33.9*	3.0	-1.0
Cc1ccc2c(c1)c(Sc1ccccc1)c(CC(=O)O)n2C	-47.5	27.1*	6.4	-2.1
Cc1ccc(NC(=O)CN2CCN(CCN=CC3=C(O)CC(c4ccccc4)CC3=O)CC2)cc1 (configuration not stated)	-34.8	60.4*	-0.1	-3.1
CCc1nnc(NC(=O)CSc2nnc3c4ccccc4n(C)c3n2)s1	-38.8	2.2	1.8	0.3
CCOC(=O)N/N=C(/C)c1cccc(-n2cnnn2)c1	·	·	0.9	·
CCOC(=O)c1c(-c2ccc(-c3ccccc3)cc2)csc1NC(=O)CCN1CCOCC1	94.6*	-8.5	1.1	-1.2
CCCOc1ccc(/C=N/Nc2ccccc2[N+](=O)[O-])c(O)c1	-65.7	-0.5	8.1	1.6
O=[N+]([O-])c1cc(CN2CCCC2)c2cccnc2c1O	60.2*	-2.8	1.3	-5.3
O=C(/C=C/c1ccc(N2CCC(c3ccccc3)=N2)cc1)c1ccccc1	·	·	11.0*	·
Cc1cccc(NC(=O)Nc2cc(C)cc(C)n2)c1	·	·	0.5	·
CC(C)c1ccccc1NC(=O)COC(=O)CCN1C(=O)/C(=C\C=C\c2ccccc2)SC1=S	-38.8	6.9	2.2	-0.8
Cc1ccc(SCCNC(=S)Nc2cc(C)ccc2C)cc1	7.9	-13.0	8.9*	-0.4
CCCc1cc(=O)[nH]c(SCC(=O)NCCC2=CCCCC2)n1	·	·	0.7	·
Cc1ccc(C2CC(=O)C(C=NCCN3CCN(C(=S)Nc4ccccc4)CC3)=C(O)C2)cc1 (configuration not stated)	·	·	1.3	·
CNc1nc(SCC(=O)OC)nc(N2CCOCC2)n1	-15.6	-5.5	1.7	74.2*[artifact]
CCCCNC(=S)N/N=C/C1=CCC2CC1C2(C)C (configuration not stated)	-6.7	0.1	8.6*	-3.9
CCCCSc1nc(NCc2ccco2)c2c3c(sc2n1)COC(C)(C)C3	9.4	-3.5	10.1*	-1.7
Cc1ccc(S(=O)(=O)N2CCCCCC2)cc1[N+](=O)[O-]	-51.4	7.7	1.2	-11.2
CCCC(C)NC(=O)COc1ccc(Sc2ccc(OCC(=O)NC(C)CCC)cc2)cc1 (configuration not stated)	-54.2	6.8	10.5*	-1.5
COc1ccc(CNC(=O)COC(=O)c2cnccn2)cc1	-47.9	-17.0	-0.1	-0.6
O=C(Nc1ccccc1C(=O)O)c1ccc(Br)c(S(=O)(=O)NCc2ccccc2)c1	·	·	11*	·
O=C1Nc2ccccc2N(O)N1c1cc(-c2ccc(Cl)cc2)[nH]n1	·	·	2.8	·
CCOC(=O)c1c2c3c(cccc3[nH]c1=O)C(=O)c1ccccc1-2	·	·	3.0	·
CCOC(=O)N1CCN(S(=O)(=O)c2ccc(F)c(C(=O)Nc3cccc(C)c3C)c2)CC1	-52.2	45.2*	5.2	·
CSc1ncc(Cl)c(C(=O)Nc2cccc(C)c2)n1	-36.9	-6.7	4.2	-4.3
SMILES	BB579 growth dn	Yeast lifespan up	RAM inhibit	Phagocytosis inh
COc1ccc(C(=O)C23CC4CC(C2)CC(C(=O)c2ccc(OC)cc2)(C4)C3)cc1	·	·	9.1*	·
CCSc1ccccc1C(=O)NC1CCCCC1	·	·	2.1	·
Cc1ccc(N=Nc2ccc(O)c3ncccc23)cc1	55.4*	-0.5	3.3	·
CC(=C/C(=O)O)/C=C/c1ccco1	-23.9	28.3*	-0.7	-3.0
Cc1ccc(NC(=O)ON=C2CCCC2)cc1	95.0*	-13.3	-0.1	-7.1
Cc1cccc(OCCCOc2cccc3cccnc23)c1C	72.8*	-28.0	0.1	-6.3
Cc1ccc2cc(CCNS(=O)(=O)c3ccc(F)cc3)c(=O)[nH]c2c1C	·	·	8.5*	·
CCOc1ccc(-c2nc(CCl)cs2)cc1OC	·	·	2.0	·
CCOC(=O)C1CCN(S(=O)(=O)c2c(C)n[nH]c2C)CC1	-42.5	-25.9	1.4	-0.2
Cc1ccc(S(=O)(=O)c2ccc(C)cc2)cc1	-17.1	57.8*	2.2	0.2
Cc1nc(OCc2ccccc2)c2sc3nc4c(cc3c2n1)COC(C)(C)C4	-27.4	-12.8	2.4	2.4
Cc1ccc(C)c(SCC(=O)Nc2cc(C)nn2-c2ccc(F)cc2)c1	-9.4	0.8	8.6*	-10.3
Cc1cccc(C(=O)O/N=C/c2c(N3CCOCC3)n(C)c3ccccc23)c1	52.6*	-20.2	2.9	-1.3
CN(C1CCCCC1)S(=O)(=O)c1ccc(C(=O)N2CCN(c3nc4ccccc4s3)CC2)cc1	-28.9	-1.1	4.8	-12.5
COC(=O)c1sc(S(=O)(=O)NCCC(=O)O)c(C(=O)OC)c1C	·	·	2.0	·
CN(C)S(=O)(=O)c1cccc(NC(=O)COC(=O)c2ccc(Br)o2)c1	-5.8	-11.3	0.4	·
COC(=O)[C@@H]1C[C@H]1[C@@H](NC(=O)c1ccccc1)c1ccccc1	-6.4	-2.0	-0.3	·
CCN1CCCC1CNC(=O)C(=O)NCCc1ccc(OC)c(OC)c1 (configuration not stated)	·	·	-0.1	·
Cc1cc(C)n(C(=O)CNC(=O)Cc2ccccc2)n1	10.7	-15.0	-0.1	-0.2
O=C1OC2(CCCCC2)OC(=O)C1=CNc1nccs1	-16.2	25.1	2.1	-0.2
O=C(CSc1nc2ccccc2s1)c1cc2ccccc2o1	-23.3	-5.2	9.4*	-0.6
O=CNc1ccc(S(=O)(=O)NCc2ccccc2)cc1	-27.5	-8.0	2.7	-0.7
CCOC(=O)c1cnc(SC)nc1Nc1cccc2ccccc12	-2.0	·	7.2	·
O=C(CCl)N1c2ccccc2OCC1c1ccccc1 (configuration not stated)	-48.6	47.2*	0.5	6.4
Cc1ccc(CNC(=O)C(C)OC(=O)c2ccco2)cc1 (configuration not stated)	-10.4	39.5*	0.3	-1.1
SMILES	BB579 growth dn	Yeast lifespan up	RAM inhibit	Phagocytosis inh
CCc1ccc(N(CC(=O)NC2CCCC2)S(=O)(=O)c2c(C)noc2C)cc1	-99.4	0.0	9.0*	-0.5
Nc1ccc(O)c2c1C(=O)c1ccccc1C2=O	69.4*	-4.8	3.4	·
N/C(Cc1ccc([N+](=O)[O-])cc1)=N\OC(=O)COc1ccccc1Cl	-18.3	-4.4	3.7	-3.2
C=CCSc1nnc2c(n1)OC(C)=Nc1ccc(Br)cc1-2	·	·	5.6	·
Cc1ccc(-n2ncc3c(NNC(=O)Cc4ccccc4)ncnc32)cc1	-16.0	2.1	2.4	-6.8
CN(C[C@H](CC1CCCCC1)N(C[C@H](Cc1ccccc1)N(CCc1ccccc1)N=O)N=O)N=O	·	·	11*	·
C/C(=N\NC(=O)CC#N)C1COc2ccccc2O1 (configuration not stated)	·	·	4.0	·
Cc1cc(C)n(CC(=O)N/N=C/c2ccccn2)n1	-19.5	-0.3	0.4	9.0
Oc1ccc(COCc2ccccc2)c2cccnc12	99.2*	-16.4	0.7	·

From PubChem
